How the values were obtained:
Jurkat [1] = assay: Cytotoxicity against human Jurkat cells assessed as growth inhibition at 100 uM after 48 hrs by MTT assay; type: functional
How it was run: (§1)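 Jurkat and Raji cells in RPMI 1640 with 10% fetal bovine serum, plated at 10⁴ cells/well. Compounds in DMSO diluted into medium, tested at 0.1–100. Exposure 48 h at 37 °C, 5% CO₂. Doxorubicin positive control; 0.6% DMSO negative control. MTT added for a further 4 h; formazan dissolved in 2-propanol/DMSO/HCl (30:20:2); A570. Inhibition percentage taken at the top concentration.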

Raji [2] = assay: Cytotoxicity against human Raji cells assessed as growth inhibition at 100 uM after 48 hrs by MTT assay; type: functional; how it was run: as §1
MCF7 [3] = assay: Cytotoxicity against human MCF7 cells assessed as growth inhibition at 100 uM after 72 hrs by MTT assay; type: functional; conditions: MCF7, 72 h
How it was run: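 MCF-7 cells in RPMI 1640 with 10% fetal bovine serum, plated at 10⁴ cells/well. Compounds in DMSO diluted into medium at 0.1–100 and incubated 72 h at 37 °C, 5% CO₂. Doxorubicin served as positive control and 0.6% DMSO as negative control. MTT for 4 h; formazan dissolved in 2-propanol/DMSO/HCl (30:20:2); read at 570 nm. Inhibition percentage at the highest concentration.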

Jurkat [4] = assay: Cytotoxicity against human Jurkat cells after 48 hrs by MTT assay; type: functional, cell-based
How it was run: (§2)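 Cells were grown in RPMI 1640 with 10% fetal bovine serum and plated at 10⁴ cells/well. Compounds were dissolved in DMSO, diluted in medium, and tested at 0.1, 1, 10, 25, 50, 75 and 100. Incubation was at 37 °C in 5% CO₂ for 48 h (Jurkat, Raji) or 72 h (MCF-7). Controls were doxorubicin (positive) and 0.6% DMSO (negative). MTT was added for a further 4 h, formazan was dissolved in 2-propanol/DMSO/HCl (30:20:2), and absorbance was read at 570 nm.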

Raji [5] = assay: Cytotoxicity against human Raji cells after 48 hrs by MTT assay; type: functional, cell-based; how it was run: as §2
MCF7 [6] = assay: Cytotoxicity against human MCF7 cells after 72 hrs by MTT assay; type: functional, cell-based; conditions: MCF7, 72 h; how it was run: as §2

Structure (SMILES) | inhibition at 100 µM (Jurkat [1]) | inhibition at 100 µM (Raji [2]) | inhibition at 100 µM (MCF7 [3]) | IC50 (Jurkat [4]) | IC50 (Raji [5]) | IC50 (MCF7 [6])
CCOP(=O)(OCC)C(Nc1nc2[nH]cnc2c(=O)[nH]1)c1ccc(C(Nc2nc3[nH]cnc3c(=O)[nH]2)P(=O)(OCC)OCC)cc1 (stereo not given) | 0% | 64.8% | 12.7% |  |  | 
CCOP(=O)(OCC)C(Nc1ccccc1)c1ccc(C(Nc2ccccc2)P(=O)(OCC)OCC)cc1 (stereo not given) | 36.8% | 27.2% | 25.4% |  |  | 
CCOP(=O)(OCC)C(NCCc1c[nH]c2ccccc12)c1ccc(C(NCCc2c[nH]c3ccccc23)P(=O)(OCC)OCC)cc1 (stereo not given) | 68.4% | 64.8% | 54.2% | 24.3 µM | 45.2 µM | 67.5 µM
CCOP(=O)(OCC)C(Nc1ccc(Cc2ccc(NC(c3ccc(N(C)C)cc3)P(=O)(OCC)OCC)cc2)cc1)c1ccc(N(C)C)cc1 (stereo not given) | 17.8% | 0.78% | 12.7% |  |  | 
CCOP(=O)(OCC)C(Nc1ccc(Cc2ccc(NC(c3cc(OC)c(OC)c(OC)c3)P(=O)(OCC)OCC)cc2)cc1)c1cc(OC)c(OC)c(OC)c1 (stereo not given) | 20.1% | 0% | 3.5% |  |  | 
CCOP(=O)(OCC)C(Nc1ccc(Cc2ccc(NC(c3ccccc3)P(=O)(OCC)OCC)cc2)cc1)c1ccccc1 (stereo not given) | 28% | 6.41% | 13.9% |  |  | 
COc1cccc2c1C(=O)c1c(O)c3c(c(O)c1C2=O)C[C@@](O)(C(=O)CO)C[C@@H]3O[C@H]1C[C@H](N)[C@H](O)[C@H](C)O1 [DOXORUBICIN] | 82.3% | 66.7% | 65.5% |  |  | 
CCOP(=O)(OCC)C(Nc1ccc(C(=O)c2ccc(NC(c3ccccc3)P(=O)(OCC)OCC)cc2)cc1)c1ccccc1 (stereo not given) | 15.8% | 0% | 10.2% |  |  | 
CCOP(=O)(OCC)C(Nc1ccc(Cc2ccc(NC(c3ccc([N+](=O)[O-])cc3)P(=O)(OCC)OCC)cc2)cc1)c1ccc([N+](=O)[O-])cc1 (stereo not given) | 10.7% | 0% | 12.2% |  |  | 
CCOP(=O)(OCC)C(Nc1ccc(Oc2ccc(NC(c3ccccc3)P(=O)(OCC)OCC)cc2)cc1)c1ccccc1 (stereo not given) | 6.84% | 0% | 0% |  |  | 
CCOP(=O)(OCC)C(Nc1ccc(S(=O)(=O)c2ccc(NC(c3ccc(O)c(OC)c3)P(=O)(OCC)OCC)cc2)cc1)c1ccc(O)c(OC)c1 (stereo not given) | 15.6% | 0% | 16.6% |  |  | 
CCOP(=O)(OCC)C(Nc1ccc(Cc2ccc(NC(c3ccc(O)c(OC)c3)P(=O)(OCC)OCC)cc2)cc1)c1ccc(O)c(OC)c1 (stereo not given) | 40.1% | 56.2% | 29.1% |  | 58.6 µM | 

Reference: ChEMBL document CHEMBL1155977, “Design and one-pot synthesis of alpha-aminophosphonates and bis(alpha-aminophosphonates) by iron(III) chloride and cytotoxic activity” (Eur J Med Chem, 2009)
